In ChEMBL document CHEMBL4689842, “EUbOPEN Chemogenomics Library wave 1” (2021):

System: HEK-293T
Experiment: Multiplex assay against HEK293T;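 for Population Tubulin-Different-Phenotype (%): share of the cells with healthy nuclei that show this phenotype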
Type: toxicity, cell-based
Details: human
Method in brief: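 Values for tubulin, mitochondrial-mass and membrane-permeability phenotypes are per cents of cells with healthy nuclei. These cells were identified by CellPathfinder machine-learning gating of live cells that had been stained at seeding with Hoechst33342, BioTracker Green Microtubule Cytoskeleton Dye, MitoTracker Red and Annexin V Alexa Fluor 680 and imaged on a CQ1 microscope at 37°C and 5% CO2 after compound addition. The gating first set Hoechst high-intensity objects apart from normal cells, then split normal cells into healthy, pyknosed or fragmented nuclei, and pyknosed cells into mitotic or apoptotic.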

[1] = 12 h, 1 µM, compound concentration 1 uM, replicate 1
[2] = 12 h, 1 µM, compound concentration 1 uM, replicate 2
[3] = 12 h, 10 µM, compound concentration 10 uM, replicate 1
[4] = 12 h, 10 µM, compound concentration 10 uM, replicate 2
[5] = 24 h, 1 µM, compound concentration 1 uM, replicate 1
[6] = 24 h, 1 µM, compound concentration 1 uM, replicate 2
[7] = 24 h, 10 µM, compound concentration 10 uM, replicate 1
[8] = 24 h, 10 µM, compound concentration 10 uM, replicate 2
[9] = 48 h, 1 µM, compound concentration 1 uM, replicate 1
[10] = 48 h, 1 µM, compound concentration 1 uM, replicate 2
[11] = 48 h, 10 µM, compound concentration 10 uM, replicate 1
[12] = 48 h, 10 µM, compound concentration 10 uM, replicate 2

Oc1cccc(-c2nc(N3CCOCC3)c3oc4ncccc4c3n2)c1 [PI-103]
Population Apoptotic (%) [1]: 58% | Population Fragmented Nuclei (%) [1]: 6% | Population Healthy Nuclei (%) [1]: 16% | Population Hoechst High Intensity Objects (%) [1]: 21% | Population Membrane Permeable-Phenotype (%) [1]: 2% | Population Mitochondria Different-Phenotype (%) [1]: 85% | Population Mitotic Cells (%) [1]: 41% | Population Normal (%) [1]: 78% | Population Pyknosed Nuclei (%) [1]: 77% | Population Tubulin-Different-Phenotype (%) [1]: 82% | Total Cell Count [1]: 269 | Population Apoptotic (%) [2]: 51% | Population Fragmented Nuclei (%) [2]: 10% | Population Healthy Nuclei (%) [2]: 13% | Population Hoechst High Intensity Objects (%) [2]: 14% | Population Membrane Permeable-Phenotype (%) [2]: 10% | Population Mitochondria Different-Phenotype (%) [2]: 68% | Population Mitotic Cells (%) [2]: 48% | Population Normal (%) [2]: 85% | Population Pyknosed Nuclei (%) [2]: 76% | Population Tubulin-Different-Phenotype (%) [2]: 63% | Total Cell Count [2]: 161 | Population Apoptotic (%) [3]: 72% | Population Fragmented Nuclei (%) [3]: 14% | Population Healthy Nuclei (%) [3]: 8% | Population Hoechst High Intensity Objects (%) [3]: 18% | Population Membrane Permeable-Phenotype (%) [3]: 11% | Population Mitochondria Different-Phenotype (%) [3]: 94% | Population Mitotic Cells (%) [3]: 27% | Population Normal (%) [3]: 81% | Population Pyknosed Nuclei (%) [3]: 77% | Population Tubulin-Different-Phenotype (%) [3]: 94% | Total Cell Count [3]: 269 | Population Apoptotic (%) [4]: 64% | Population Fragmented Nuclei (%) [4]: 7% | Population Healthy Nuclei (%) [4]: 6% | Population Hoechst High Intensity Objects (%) [4]: 6% | Population Membrane Permeable-Phenotype (%) [4]: 27% | Population Mitochondria Different-Phenotype (%) [4]: 54% | Population Mitotic Cells (%) [4]: 35% | Population Normal (%) [4]: 93% | Population Pyknosed Nuclei (%) [4]: 85% | Population Tubulin-Different-Phenotype (%) [4]: 72% | Total Cell Count [4]: 172 | Population Apoptotic (%) [5]: 47% | Population Fragmented Nuclei (%) [5]: 13% | Population Healthy Nuclei (%) [5]: 10% | Population Hoechst High Intensity Objects (%) [5]: 22% | Population Mitochondria Different-Phenotype (%) [5]: 78% | Population Mitotic Cells (%) [5]: 52% | Population Normal (%) [5]: 77% | Population Pyknosed Nuclei (%) [5]: 76% | Population Tubulin-Different-Phenotype (%) [5]: 86% | Total Cell Count [5]: 293 | Population Apoptotic (%) [6]: 53% | Population Fragmented Nuclei (%) [6]: 9% | Population Healthy Nuclei (%) [6]: 26% | Population Hoechst High Intensity Objects (%) [6]: 15% | Population Membrane Permeable-Phenotype (%) [6]: 13% | Population Mitochondria Different-Phenotype (%) [6]: 59% | Population Mitotic Cells (%) [6]: 46% | Population Normal (%) [6]: 84% | Population Pyknosed Nuclei (%) [6]: 64% | Population Tubulin-Different-Phenotype (%) [6]: 64% | Total Cell Count [6]: 168 | Population Apoptotic (%) [7]: 63% | Population Fragmented Nuclei (%) [7]: 18% | Population Healthy Nuclei (%) [7]: 8% | Population Hoechst High Intensity Objects (%) [7]: 17% | Population Membrane Permeable-Phenotype (%) [7]: 10% | Population Mitochondria Different-Phenotype (%) [7]: 100% | Population Mitotic Cells (%) [7]: 36% | Population Normal (%) [7]: 82% | Population Pyknosed Nuclei (%) [7]: 73% | Population Tubulin-Different-Phenotype (%) [7]: 90% | Total Cell Count [7]: 291 | Population Apoptotic (%) [8]: 65% | Population Fragmented Nuclei (%) [8]: 11% | Population Healthy Nuclei (%) [8]: 11% | Population Hoechst High Intensity Objects (%) [8]: 16% | Population Membrane Permeable-Phenotype (%) [8]: 23% | Population Mitochondria Different-Phenotype (%) [8]: 70% | Population Mitotic Cells (%) [8]: 34% | Population Normal (%) [8]: 83% | Population Pyknosed Nuclei (%) [8]: 76% | Population Tubulin-Different-Phenotype (%) [8]: 88% | Total Cell Count [8]: 175 | Population Apoptotic (%) [9]: 56% | Population Fragmented Nuclei (%) [9]: 23% | Population Healthy Nuclei (%) [9]: 4% | Population Hoechst High Intensity Objects (%) [9]: 22% | Population Membrane Permeable-Phenotype (%) [9]: 9% | Population Mitochondria Different-Phenotype (%) [9]: 72% | Population Mitotic Cells (%) [9]: 43% | Population Normal (%) [9]: 77% | Population Pyknosed Nuclei (%) [9]: 71% | Population Tubulin-Different-Phenotype (%) [9]: 63% | Total Cell Count [9]: 297 | Population Apoptotic (%) [10]: 50% | Population Fragmented Nuclei (%) [10]: 12% | Population Healthy Nuclei (%) [10]: 55% | Population Hoechst High Intensity Objects (%) [10]: 14% | Population Membrane Permeable-Phenotype (%) [10]: 7% | Population Mitochondria Different-Phenotype (%) [10]: 63% | Population Mitotic Cells (%) [10]: 50% | Population Normal (%) [10]: 85% | Population Pyknosed Nuclei (%) [10]: 31% | Population Tubulin-Different-Phenotype (%) [10]: 88% | Total Cell Count [10]: 185 | Population Apoptotic (%) [11]: 55% | Population Fragmented Nuclei (%) [11]: 29% | Population Healthy Nuclei (%) [11]: 7% | Population Hoechst High Intensity Objects (%) [11]: 17% | Population Membrane Permeable-Phenotype (%) [11]: 0% | Population Mitochondria Different-Phenotype (%) [11]: 94% | Population Mitotic Cells (%) [11]: 44% | Population Normal (%) [11]: 82% | Population Pyknosed Nuclei (%) [11]: 63% | Population Tubulin-Different-Phenotype (%) [11]: 84% | Total Cell Count [11]: 307 | Population Apoptotic (%) [12]: 78% | Population Fragmented Nuclei (%) [12]: 10% | Population Healthy Nuclei (%) [12]: 18% | Population Hoechst High Intensity Objects (%) [12]: 22% | Population Membrane Permeable-Phenotype (%) [12]: 8% | Population Mitochondria Different-Phenotype (%) [12]: 80% | Population Mitotic Cells (%) [12]: 21% | Population Normal (%) [12]: 77% | Population Pyknosed Nuclei (%) [12]: 71% | Population Tubulin-Different-Phenotype (%) [12]: 88% | Total Cell Count [12]: 177
